{"data": "Measurements pooled from the literature", "ALOX5": "Polyunsaturated fatty acid 5-lipoxygenase (ALOX5, Homo sapiens, UniProt P09917)", "HDAC8": "Histone deacetylase 8 (HDAC8, Homo sapiens, UniProt Q9BY41)", "TACR2": "Substance-K receptor (TACR2, Homo sapiens, UniProt P21452)", "HTR1D": "5-hydroxytryptamine receptor 1D (HTR1D, Homo sapiens, UniProt P28221)", "note": "Compare with care: the assays were run in different laboratories."}
{"Structure (SMILES)": "CN(C)C1CCN(CC#Cc2nn(C3CCCC3)c3nc(NCc4ccccc4)ncc23)C1 (stereo not shown)", "target": "G protein-coupled receptor kinase 4 (GRK4, Homo sapiens, UniProt P32298)", "assay": "enzyme activity, inhibitor, FRET", "setting": "0.1 µM", "inhibition": "7%"}
{"Structure (SMILES)": "Cc1occ(O)c(=O)c1C(=O)O", "target": "ALOX5", "assay": "enzyme activity, inhibitor, fluorescence", "setting": "1 mM", "inhibition": "> 70%"}
{"Structure (SMILES)": "CC1(C)CC[C@]2(C)CC[C@]3(C)[C@H]4CC=C5[C@@H](CC[C@H](O)C5(C)C)[C@]4(C)CC[C@@]3(C)[C@@H]2C1", "target": "HDAC8", "assay": "enzyme activity, inhibitor", "setting": "10 µM", "inhibition": "44.8%"}
{"Structure (SMILES)": "COc1cc(Cl)c(C(=O)N[C@@H](CN[C@H]2CC[C@@H](N)CC2)Cc2ccc(C#N)cc2)cc1-c1ccc(CN[C@H](C)c2ccc(C)cc2)o1", "target": "Somatostatin receptor type 4 (SSTR4, Homo sapiens, UniProt P31391)", "assay": "calcium signal, antagonist", "setting": "10 µM", "inhibition": "12%"}
{"Structure (SMILES)": "O=C1N=C(N2CCCCN2)S/C1=C\\c1ccc(F)cc1O", "target": "TACR2", "assay": "ligand displacement, radioligand", "setting": "10 µM", "inhibition": "< 10%"}
{"Structure (SMILES)": "CCN1CCN(Cc2ccc(NC(=O)c3ccc(C)c(/C=C/c4cnc5[nH]ccc5c4OC)c3)cc2C(F)(F)F)CC1", "target": "Mitogen-activated protein kinase kinase kinase 4 (MAP3K4, Homo sapiens, UniProt Q9Y6R4)", "assay": "target engagement in cells, inhibitor, chemoproteomics", "test system": "A-375", "setting": "50 nM", "inhibition": "-0.65%"}
{"Structure (SMILES)": "CC1(C)CC[C@]2(C)CC[C@]3(C)C(=CC[C@@H]4[C@@]5(C)CC[C@H](O)C(C)(C)[C@@H]5CC[C@]43C)[C@@H]2C1", "target": "HDAC8", "assay": "enzyme activity, inhibitor", "setting": "10 µM", "inhibition": "34.9%"}
{"Structure (SMILES)": "CCc1c(O)c(=S)ccn1CC", "target": "ALOX5", "assay": "enzyme activity, inhibitor, fluorescence", "setting": "1 mM", "inhibition": "> 70%"}
{"Structure (SMILES)": "Oc1cccc(Nc2nc(-c3ccc(F)cc3F)cs2)c1", "target": "Mu-type opioid receptor (OPRM1, Homo sapiens, UniProt P35372)", "assay": "ligand displacement", "setting": "10 µM", "inhibition": "14.2%"}
{"Structure (SMILES)": "C/C=C(/C)C(=O)O[C@@H]1[C@H](OC(C)=O)c2c(ccc3ccc(=O)oc23)OC1(C)C", "target": "HDAC8", "assay": "enzyme activity, inhibitor", "setting": "10 µM", "inhibition": "40.9%"}
{"Structure (SMILES)": "O=C(c1ccc(Cl)cc1)N(Cc1ccccc1)C1CCCCC1", "target": "TACR2", "assay": "cell-free assay", "setting": "10 µM", "inhibition": "15%"}
{"Structure (SMILES)": "CC(=O)O[C@@H]1c2c(ccc3ccc(=O)oc23)OC(C)(C)[C@@H]1OC(=O)C1(C)OC1C (stereo partly shown)", "target": "HDAC8", "assay": "enzyme activity, inhibitor", "setting": "10 µM", "inhibition": "43.5%"}
{"Structure (SMILES)": "COc1cc(NC(C)=O)c(Cl)cc1C(=O)Nc1nccs1", "target": "TACR2", "assay": "cell-free assay", "setting": "10 µM", "inhibition": "20%"}
{"Structure (SMILES)": "CCN(CC)c1ccc(C2Nc3ccc(C(=O)c4ccccc4)cc3NC3=C2C(=O)CC(C)(C)C3)cc1 (stereo not shown)", "target": "HTR1D", "assay": "ligand displacement, radioligand", "setting": "10 µM", "inhibition": "25%"}
{"Structure (SMILES)": "N#Cc1cc(Cn2c(N3CCCC3)nc3ccccc32)ccc1F", "target": "HTR1D", "assay": "cell-free assay", "setting": "10 µM", "inhibition": "-36.9%"}
{"Structure (SMILES)": "COc1ccc(CCCn2ncc3c2nc(N)n2nc(-c4ccco4)nc32)cc1", "target": "Adenosine receptor A3 (Mus musculus, UniProt Q61618)", "assay": "ligand displacement, radioligand", "setting": "10 µM, cell membranes", "inhibition": "6%"}
